Screening results (PubChem)
Compounds with a hit are over-represented: about 1.2% of the library has one in this group of screens.
CRFR2-BP antag: CRF-BP/CRF-R2 complex antagonism; inhibition, % at 11.8 µM; HEK293 CRF-R2/CRF-BP, CRF-induced calcium fluorescence; 350,000 compounds, 0.59% hits; AID 588475;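 active means inhibition of the ligand-induced calcium signal above about 50% at the single tested concentration, limit read from the data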
CRFBP-R2 agonist: CRF-BP/CRF-R2 complex agonism. HEK293 CRF-R2/CRF-BP, calcium dye fluorescence (FLIPR); percent of saturating CRF peptide response. activation, % at 13.2 µM. 350,000 compounds, 0.46% hits. AID 588473;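 active means activation of at least 50%, plus an integration ratio under a set limit after plate pattern correction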
DDE Tn7 FP inh: inhibitors of Tn7 peptide binding to human fibrin DD(E) | 370,000 compounds, 0.13% hits | AID 720508 | FP displacement of FITC-Tn7 peptide from fibrin DD(E); 0% = median of compound wells per plate | inhibition, % at 8.3 µM;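 active means inhibition above the mean of compounds falling within the control limits plus 3 SD of them, cut at about 14% in these data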
Target sequence (P02675 whole entry, looked up): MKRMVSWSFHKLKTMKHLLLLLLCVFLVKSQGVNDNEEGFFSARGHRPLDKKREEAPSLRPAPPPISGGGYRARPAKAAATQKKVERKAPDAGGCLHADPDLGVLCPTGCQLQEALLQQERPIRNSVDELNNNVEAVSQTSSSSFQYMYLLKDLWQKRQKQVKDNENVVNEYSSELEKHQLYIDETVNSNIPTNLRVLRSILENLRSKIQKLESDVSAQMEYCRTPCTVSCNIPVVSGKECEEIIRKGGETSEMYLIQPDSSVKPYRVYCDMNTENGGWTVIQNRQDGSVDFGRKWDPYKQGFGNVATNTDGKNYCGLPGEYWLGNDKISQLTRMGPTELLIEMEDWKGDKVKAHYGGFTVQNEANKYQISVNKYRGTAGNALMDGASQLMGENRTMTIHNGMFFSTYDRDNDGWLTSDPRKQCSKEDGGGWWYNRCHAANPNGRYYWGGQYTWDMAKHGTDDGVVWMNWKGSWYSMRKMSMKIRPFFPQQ
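Assay system: human fibrin DD(E) protein / Input: 2 µM fibrin DD(E) / Benchmarks: high control of 10 µM Aha-Tn7 peptide / Measured by: fluorescence polarization of the labelled Tn7 tracer / Medium: Tris buffer with calcium and detergent, pH 7.8 / Timing: 10 min compound pre-incubation, 3 h probe incubation at room temperature / Repeats: one replicate per compound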
Tn6 DDE FP: disrupts Tn6 cyclic peptide binding to fibrin D-Dimer-E complex; P02675; Fibrin DD(E) TRITC-Tn6 fluorescence polarization displacement; inhibition, % at 8.3 µM; 370,000 compounds, 0.21% hits; AID 720509;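 active means inhibition above a per-campaign cutoff: mean of compounds within control limits plus 3 SD, cut at about 15% in these data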
A number is an active result; i = inactive; nt = no result shown.

SMILES	CRFR2-BP antag	CRFBP-R2 agonist	DDE Tn7 FP inh	Tn6 DDE FP
Nc1nnc(SCc2cc3c(cc2Cl)OCO3)s1	59	i	i	i
O=C(N/N=C/c1cccc2ccccc12)c1cc2ccccc2o1	i	i	i	i
COc1cc(/C=C2/C(=O)NN(c3cccc(C)c3)C2=O)ccc1OC(=O)c1ccco1	i	54	i	i
O=C(c1cccc(NC2=NC3CS(=O)(=O)CC3S2)c1)N1CCN(c2ccc(F)cc2)CC1 (stereo not drawn)	i	i	i	i
FC(F)(F)c1cccc(NC(=S)NCc2ccc(Cl)cc2)c1	i	i	i	i
CCOC(=O)c1ccc(NC(=S)N2CCSC2c2ccc(OC)cc2)cc1 (stereo not drawn)	i	i	i	i
Cc1cccc(CN2CCN(C3CN(Cc4cn(Cc5cccc(C(F)(F)F)c5)nn4)S(=O)(=O)C3)CC2)c1 (stereo not drawn)	nt	nt	i	i
CCCCCC/C(=N/O)c1ccccn1	59	i	i	i
O=c1c(O)c(-c2cccs2)oc2ccccc12	i	108	i	i
NC1=NC[C@@H](CC2CCCCC2)N1CCc1cc(C(F)(F)F)cc(C(F)(F)F)c1	i	78	nt	nt
Cc1cccc(NC(=S)NC(=O)Cc2ccccc2)c1C	i	71	i	i
CCOc1ccccc1-n1c(C)nc2cc(C(=O)O)ccc21	70	i	i	i
COc1ccc(NC(=O)c2cc(-c3cccs3)on2)c(OC)c1	i	i	i	i
Cc1ccc(-n2nc3c(=O)n(C(C)C(=O)NCCC4=CCCCC4)nc(C)c3c2C)cc1 (stereo not drawn)	i	i	i	i
O=C(COc1ccccc1)NNC(=S)NC(=O)c1ccccc1	i	i	i	i
COc1cc(OC)cc(C(=O)N/N=C/c2ccc(OC)c(COc3ccc(F)cc3)c2)c1	i	62	i	i
Cc1ccc(S(=O)(=O)N[C@H](C(=O)Oc2ccc3c(C(F)(F)F)cc(=O)oc3c2)c2ccccc2)cc1	i	69	nt	nt
Cc1cc(/C=C2\C(=N)N3C(SCc4ccccc4)=NSC3=NC2=O)c(C)n1Cc1ccccc1	i	i	i	i
O=C(C[n+]1cc(-c2ccc(F)cc2)n2c1CCC2)Nc1nc(-c2ccccc2)cs1	i	i	i	i
COc1cccc(CNC(=O)CCS(=O)(=O)c2ccc3c(c2)NC(=O)CS3)c1	i	i	i	i
CCCCCn1nc(-c2ccccc2)c2nc3ccccc3nc21	i	176	i	i
FC(F)(F)c1nc(SCc2ccccc2)n[nH]1	i	i	i	i
c1ccc2c(c1)nnn2-c1ncnc2sc3c(c12)CCCC3	62	i	i	i
COc1cccc(C2CC(c3cccs3)=NN2C(=S)Nc2ccccc2)c1OC (stereo not drawn)	81	i	i	i
Cc1ccc(NC(=O)C(c2ccccc2)N2CCN(CC(=O)N3CCOCC3)CC2)cc1 (stereo not drawn)	i	i	i	i
SMILES	CRFR2-BP antag	CRFBP-R2 agonist	DDE Tn7 FP inh	Tn6 DDE FP
COc1cccc(-c2cnc(C(O)c3cc(C)ccc3C)[nH]2)c1 (stereo not drawn)	nt	nt	i	i
Cc1ccccc1NC(=O)N(C)[C@H]1C[C@H]2c3[nH]c4c(-c5ccccc5)cccc4c3CCN2C[C@H]1[C@H](C)O	nt	nt	i	i
COc1cc(CNc2ccccc2SC)ccc1O	55	i	i	i
COC(=O)C1=C(C)N(Cc2cccc(C(F)(F)F)c2)C(=NCC2CC2)NC1c1cccc(C(F)(F)F)c1 (stereo not drawn)	nt	nt	i	i
O=[N+]([O-])c1cccc(S(=O)(=O)N2CCN(S(=O)(=O)N3CCOCC3)CC2)c1	i	i	i	i
O=C(CNS(=O)(=O)c1ccc([N+](=O)[O-])cc1)N/N=C\c1ccc(O)cc1	i	65	i	i
Cc1cc([N+](=O)[O-])ccc1NCc1ccco1	59	i	i	i
Cc1ccc(N2C(=O)c3cccc4c(C(=O)O)ccc(c34)C2=O)cc1	nt	nt	i	i
Cc1cc2c(c(C#N)c1C)NC=NC2C (stereo not drawn)	i	i	i	i
COc1ccc(C(=O)O)cc1NC(=S)NC(=O)c1ccc(-c2ccc(Cl)cc2)o1	86	i	i	i
O=C(Nc1ccc(F)cc1)c1nc(S(=O)(=O)Cc2ccccc2)ncc1Cl	56	i	i	i
O=[N+]([O-])c1cc([N+](=O)[O-])c2nonc2c1Nc1ccc(O)cc1	i	i	i	18
O=C(NCCOC(=O)C1COc2ccccc2O1)c1cccnc1 (stereo not drawn)	i	64	i	i
Cc1ccc(C(=O)NC(=S)NNC(=O)COc2ccccc2C)cc1	i	114	i	i
Cc1cccc(C=CC(=O)c2ccccc2)c1	i	i	i	i
Cc1cc(C)n2nc(/C(C#N)=C/c3ccccc3)c(C#N)c2n1	99	i	i	i
COC(=O)C1=NN(c2ccccc2)C2(S1)SC(C(C)=O)=C(C)N2c1ccccc1 (stereo not drawn)	65	i	i	i
C=CCN1[C@H](C#N)[C@@H](c2ccc(C#Cc3cccc(OC)c3)cc2)[C@H]1CO	nt	nt	i	i
O=C(c1ccc2c(c1)OCO2)N1CCC(Oc2cccnc2)CC1	nt	nt	i	i
CC1=Nc2ccccc2/C1=C/c1c(N)n2c(S(=O)(=O)CC(C)C)nsc2nc1=O	61	i	i	i
CC(=O)Nc1ccc(N/C=C2/CCCC2=O)cc1	i	i	i	i
COc1ccccc1-n1c(=O)c(C#N)c(-c2ccc([N+](=O)[O-])cc2)c2cc(C(=O)c3cc(F)ccc3O)cnc21	i	i	i	i
COc1cc(C2Nc3cc(C)c(C)cc3NC3=C2C(=O)CC(C)(C)C3)ccc1OC(C)=O (stereo not drawn)	i	i	i	i
Cc1ccc(C)n1NC(=O)c1ccccc1[N+](=O)[O-]	i	i	i	i
Cc1ccc(-c2c(C#N)c(N)n(-c3ccccc3)c(=O)c2C#N)cc1	i	i	i	i
SMILES	CRFR2-BP antag	CRFBP-R2 agonist	DDE Tn7 FP inh	Tn6 DDE FP
CCn1nc(-c2ccccc2)c2nc3ccccc3nc21	i	160	i	i
Cc1ccc2ccccc2c1NC(=O)CNCc1ccccc1	i	i	i	i
CCN(CC)C(=S)Sc1c(-c2ccccc2)c2cc(Cl)ccc2[nH]c1=O	i	71	i	i
CCOC(=O)c1c(NC(=O)C(=O)N/N=C/c2ccc(OCC)cc2)sc2c1CCCCC2	i	i	i	i
O=C(NNC(=O)c1ccc[nH]1)c1cccc(C(F)(F)F)c1	i	i	i	i
O=C(CN1CCN(C/C=C/c2ccccc2)CC1)NCc1ccccc1	i	i	i	i
Cc1cccc(C(=O)NC(=S)Nc2ccccc2C(=O)O)c1	i	i	i	i
Cc1ncn(C23CC4CC(CC(C4)C2)C3)n1	58	i	i	i
O=C1NC(=S)S/C1=C\c1cc(Cl)ccc1Cl	70	i	i	i
O=C(NCc1ccccc1CN1CCCC1)c1ccc(S(=O)(=O)Nc2ccccc2)cc1	i	i	i	i
COc1ccc2[nH]cc(C(=O)CN3CCCCC3)c2c1	i	59	i	i
